Shown are actives, neighbours in structure and some others; about 1.8% of the full set was active somewhere.
CXCR6 block – CXCR6 (human) receptor inhibition; CHO-K1 PathHunter CXCR6 beta-arrestin, luminescence; inhibition, % at 20 µM; AID 602244; 0.36% of 360,000 active; in the data active = inhibition above about 34%, passing the limit was not always enough;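 note: antagonist mode with CXCL16 agonist at 10 nM final; 0% = 10 nM CXCL16 with DMSO and 100% = unstimulated wells without agonist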
CCR6 antagonist – CCR6 (human) receptor antagonism; P51684; CHO-K1 CCR6 PathHunter beta-arrestin, luminescence, CCL20-stimulated; inhibition, % at 20 µM; 0.49% of 340,000 active;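 active = compounds whose inhibition of the agonist-driven luminescence signal at 20 µM reaches about 50%, limit read from the data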;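 note: cells stimulated with CCL20 at 14 nM final; plate controls were DMSO with CCL20 for no effect and DMSO without agonist for full effect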
Target sequence (P51684 whole entry, looked up): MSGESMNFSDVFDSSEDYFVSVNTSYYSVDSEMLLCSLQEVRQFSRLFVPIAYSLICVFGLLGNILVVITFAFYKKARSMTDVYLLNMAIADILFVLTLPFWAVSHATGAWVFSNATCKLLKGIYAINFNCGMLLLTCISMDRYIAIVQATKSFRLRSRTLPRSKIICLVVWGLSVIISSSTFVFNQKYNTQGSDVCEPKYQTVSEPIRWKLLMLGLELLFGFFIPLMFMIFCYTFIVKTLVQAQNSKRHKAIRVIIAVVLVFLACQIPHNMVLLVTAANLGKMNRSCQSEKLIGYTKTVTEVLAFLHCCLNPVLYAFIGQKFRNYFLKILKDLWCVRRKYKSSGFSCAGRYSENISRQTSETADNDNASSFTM
APJ agonist – agonists of human APJ apelin receptor; AID 2520; P35414; activation, % at 20 µM; CHO-K1 APJ PathHunter beta-arrestin, luminescence; 0% DMSO wells, 100% apelin; 0.11% of 330,000 active;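 active = activation more than six SD over the plate average, tested at 20 µM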;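 note: 0% = DMSO alone and 100% = apelin-13 at 10 nM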
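Test system: CHO-K1 APJ beta-arrestin complementation cell line | Compound: Single test compound dose, 20 µM final, 1% DMSO | Incubation: Compound 90 min 25 °C, reagent 1 h | Measured by: beta-gal luminescence | Read-out basis: APJ–arrestin association signal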
APJ antag – antagonists of human APJ apelin receptor. P35414. 0.32% of 330,000 active. AID 2521. inhibition, % at 20 µM. CHO-K1 APJ beta-arrestin complementation, luminescence;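 active = inhibition above about 40% at 20 µM, limit read from the data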;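 note: cells challenged with 10 nM apelin-13 agonist together with compound; plate controls were apelin-13 plus DMSO wells for no effect and DMSO wells lacking apelin-13 for full effect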
EBI2 block – antagonists of human EBI2 receptor. P32249. EBI2 beta-arrestin recruitment, luminescence, 7a,25-OHC stimulated. inhibition, % at 5 µM. 0.81% of 360,000 active. AID 651636; in the data active = inhibition above about 38%;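 note: enzyme fragment complementation signal reports receptor beta-arrestin coupling in cells; 0% = agonist plus DMSO wells and 100% = wells without agonist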
Beta2AR agonist – agonists of human beta-2 adrenergic receptor inducing internalization | P07550 | Am2.2-beta2AR cells, FAP receptor internalization, flow cytometry | response, % (no concentration beside the values) | 0.43% of 340,000 active;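 active = response above a set limit, near 3 SD of response in nonfluorescent compounds, cut at about 42% in these data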
EBI2 antag conf – EBI2 (human) antagonism, single concentration confirmation; inhibition, % at 5 µM; shares compounds with EBI2 block; AID 651997; EBI2 beta-arrestin luminescence, 7a,25-OHC antagonism; 29% of 2,400 active;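 active = inhibition of at least 50%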
EBI2 ag – counter-screen for EBI2 antagonists: EBI2 agonist activity | shares compounds with EBI2 block | EBI2-expressing cells, agonist mode, luminescence, 60 min; 0% vehicle, 100% 7α,25-dihydroxycholesterol control | activation, % at 5 µM | 2,400 tested, under 10 active | AID 652000;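 active = activation of at least 50%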
bGal counter – beta-galactosidase inhibition counter-screen; shares compounds with EBI2 block; purified beta-galactosidase, luminescent Galacton Star, 15 min; inhibition, % at 5 µM; 1% of 2,400 active;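 active = replicate-average signal at least 3 plate SD below neutral wells, shown as high inhibition, flagging enzyme-inhibiting false positives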;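 note: 0% = DMSO wells with enzyme and 100% = wells lacking enzyme; higher means stronger loss of beta-gal luminescence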
* marks the source's active call; other numbers are inactive results; . = not tested or not shown.

SMILES	CXCR6 block	CCR6 antagonist	APJ agonist	APJ antag	EBI2 block	Beta2AR agonist	EBI2 antag conf	EBI2 ag	bGal counter
COc1ccc(-c2nc(N)nc(C)c2-c2ccc(Cl)cc2)c(O)c1	1	2	-1	17	80*	1	62*	1	2
CCOC(=O)N1CCN(C(=O)c2ccc3ccccc3c2)CC1	-3	15	0	-2	68*	-11	31	-1	-10
COC(=O)c1cc2c(ccn2-c2ccc(F)cc2)n1Cc1ccc(OC)cc1	8	26	2	6	44*	-8	19	0	5
CS(=O)(=O)c1nc(-c2ccccc2)cc(-c2ccccc2)c1C#N	10	5	0	-26	56*	7	55*	0	9
CC(C)c1ccc(NC(=S)Nc2ccc(OC(F)(F)F)cc2)cc1	1	13	-2	-9	55*	9	51*	2	3
CC(NC(=O)COC(=O)c1ccc[nH]c1=O)c1ccccc1 (centres undefined)	-1	-1	-5	6	-4	4	.	.	.
O=C(/C=C/c1ccccc1)N1CCN(c2cccc(Cl)n2)CC1	2	10	-2	5	91*	-1	82*	0	-20
CCOC(=O)C1=NN(C(=O)c2ccccc2)C(O)(c2ccc(C)cc2)C1 (centres undefined)	8	12	-3	-3	-3	-5	.	.	.
Cc1ccc(NC(=O)C2=CCN(S(=O)(=O)c3ccc(F)cc3)CC2)cc1	-4	-6	-2	-10	47*	0	37	0	0
CC(=O)N1CCc2cc(C(=O)CN3CCN(C(=O)c4ccco4)CC3)ccc21	.	11	-2	7	.	.	.	.	.
O=C(CSc1ccccc1)NC1=NCCS1	-9	7	-3	0	-7	-7	.	.	.
CC(C)(C)c1ccc(C(=O)Nc2ccc(NC(=O)C(=O)O)cc2)o1	2	6	-5	17	-6	17	.	.	.
COc1ccc(CC(=O)NCc2ccc(Cl)cc2)cc1S(=O)(=O)N1CCOCC1	1	2	3	26	7	-5	.	.	.
O=c1ccn([C@@H]2O[C@H](CNCc3ccc(-n4cccn4)cc3)[C@@H](O)[C@H]2O)c(=O)[nH]1	-4	14	.	.	-3	0	.	.	.
COc1ccc(CCN(C)C(=O)c2cc(=O)c3ccccc3o2)cc1OC	1	1	1	5	10	-5	.	.	.
CCOC(=O)CN(C(=O)Cn1nnc(-c2ccc(OC)cc2)n1)C(C(=O)NC1CCCC1)c1ccc(F)cc1 (centres undefined)	-6	1	-4	16	75*	-5	44	1	5
COc1cc2cc(C(c3nnnn3C3CCCCC3)N(C)C3CCCCC3)c(=O)[nH]c2cc1OC (centres undefined)	17	-16	-1	8	36*	5	46	1	-1
CN(C)CCCN(C(=O)c1ccc(S(=O)(=O)N2CCc3ccccc3C2)cc1)c1nc2c(F)cccc2s1	10	17	1	14	-13	31	.	.	.
COc1ccc(-n2nnc3c(SCC(=O)N4CCCc5ccccc54)ncnc32)cc1	-1	11	-3	-3	42*	7	4	1	6
CCC(C(=O)NC(C)(C)C)n1c(-c2ccc3c(c2)OCO3)nc2ccccc21 (centres undefined)	.	.	.	.	-3	.	.	.	.
Cc1ccc(C2=CN(Cc3ccccc3)CCC2=O)cc1	-4	16	-2	-1	44*	0	25	2	4
COc1ccc(OCC(O)Cn2cnc(-c3ccc(Br)cc3)c2)cc1 (centres undefined)	-10	-9	-3	2	48*	-6	40	1	6
CCCCC(=NCCc1c(C)[nH]c2ccc(OC)cc12)C1=C(O)CC(c2ccccc2)CC1=O (centres undefined)	14	19	-4	-19	51*	27	2	15	-12
O=C(O)c1cccc2c1C(=O)c1ccccc1-2	-11	-8	5	-8	10	2	.	.	.
CCCCN(C(=O)C1CC(=O)N(CCc2ccc(OC)c(OC)c2)C1)c1c(N)n(CC(C)C)c(=O)[nH]c1=O (centres undefined)	4	1	.	.	-2	-3	.	.	.
SMILES	CXCR6 block	CCR6 antagonist	APJ agonist	APJ antag	EBI2 block	Beta2AR agonist	EBI2 antag conf	EBI2 ag	bGal counter
c1ccc(Cn2cc(-c3ccccc3)cn2)cc1	-9	3	-2	1	-1	-11	.	.	.
O=C(/C=C/c1ccc(Cl)cc1)NCCSc1ccccc1	3	15	-7	9	60*	-2	31	1	-10
CSc1ccc(/C=C/c2ccc3cccc(O)c3n2)cc1	4	12	-2	11	11	8	.	.	.
Cc1ccc(S(=O)(=O)N2CCN(C(=O)CCOc3ccccc3C)CC2)cc1C	0	-8	8	15	48*	1	25	0	6
O=C1C=C(c2cccc(CO)c2)C[C@@H](c2ccc(Cl)cc2)C1	-2	14	-2	16	37	-12	.	.	.
CCCSc1ccc(-c2nn(-c3ccccc3)cc2/C=C(/C#N)C(=O)N2CCOCC2)cc1	9	20	0	-16	50*	9	32	1	0
Cc1ccc2c(c1Br)/C(=N/N1C(=O)c3ccccc3C1=O)C(=O)N2	9	21	-10	38	5	2	.	.	.
O=C1C=C(c2ccccc2)C[C@@H](c2ccc(Cl)cc2)C1	1	38	-5	5	23	-6	.	.	.
COC(=O)[C@@H](NC(=O)N1CCN(c2cccc(C(F)(F)F)c2)CC1)C(C)C	14	1	-3	16	12	3	.	.	.
CC(C)CSCC1OC(n2cnc3c(N)nccc32)C(O)C1O (centres undefined)	-2	.	.	.	-5	.	.	.	.
O=C(Cc1ccccc1)Nc1ccccc1N1CCN(c2ccccc2)CC1	24	30	2	19	41*	14	10	0	7
COc1ccccc1N1CCN(C(=O)c2cc3cc(Cl)ccc3[nH]2)CC1	-8	-12	2	-12	89*	-1	73*	0	-10
COC(=O)[C@@]1(Cc2ccc(F)cc2)[C@H]2c3cc(C(=O)N4CCCC4)n(CCc4ccc(OC)c(Br)c4)c3C[C@H]2CN1C(=O)c1ccccc1	11	.	.	.	24	.	.	.	.
CC(=O)c1c(C)[nH]c(C(=O)OC(C)C(=O)NC2CCCCC2)c1C (centres undefined)	-5	.	.	.	-3	.	.	.	.
